ChEMBL document CHEMBL3784923, “Azathioprine pharmacokinetics after intravenous, oral, delayed release oral and rectal foam administration” (Gut, 1996)

Experiments:
[1] = Drug excretion in feces of human treated with Eudragit coated tablets; format: ADME, tissue-based; settings: faeces, po, read-out: Drug excretion
Homo sapiens = organism: Homo sapiens; test: Toxicity in inflammatory bowel disease patient assessed as induction of leucopenia; format: organism-based; settings: in vivo
[2] = Stability in plasma (unknown origin) at room temperature; format: ADME, cell-free; settings: unidentified
Summary of the method: (§1)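 6MP in plasma was held at room temperature, both unextracted and after extraction, and measured by HPLC.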

[3] = Stability in plasma (unknown origin) using compound stored in frozen condition; format: ADME, cell-free; settings: unidentified
[4] = Stability in whole blood (unknown origin) using compound stored in ice water slurry; format: ADME, tissue-based; settings: unidentified
[5] = Stability of the compound in extracted form in plasma (unknown origin) at room temperature; format: ADME, cell-free; settings: unidentified; summary of the method: as §1
[6] = Cmax in uraemic patient (8 patients) at 100 mg, po; settings: human, in vivo
[7] = Clearance in uraemic patient (15 patients) at 100 mg, iv; settings: human, in vivo
[8] = Oral bioavailability in uraemic patient (8 patients) at 100 mg; settings: human, in vivo
[9] = Tmax in uraemic patient (8 patients) at 100 mg, po; settings: human, in vivo
[10] = Volume of distribution at steady state in uraemic patient (15 patients) at 100 mg, iv; settings: human, in vivo

dose excreted [1]	Stability [2]	Stability [3]	Stability [4]	Stability [5]	Cmax [6]	clearance [7]	bioavailability [8]	Tmax [9]	Vd [10]	Structure (SMILES)	Activity (Homo sapiens)
25%	–	–	–	–	–	–	–	–	–	Nc1ccc(O)c(C(=O)O)c1 [MESALAMINE]	–
–	4 h	<= 1 yr	<= 5 hr	<= 30 hr	–	–	–	–	–	Sc1ncnc2nc[nH]c12 [MERCAPTOPURINE ANHYDROUS]	2%
–	–	<= 1 yr	<= 5 hr	–	0.022 µg/mL	6.2 L/h/kg	41%	1.5 h	9.3 L/kg	Cn1cnc([N+](=O)[O-])c1Sc1ncnc2nc[nH]c12 [AZATHIOPRINE]	2%
